Reference: ChEMBL document CHEMBL1138578, “Synthesis and antibacterial activity of nitroaryl thiadiazole-gatifloxacin hybrids” (Eur J Med Chem, 2009)
Values after ≈ are worked out from the molar mass of the structure shown.

test system: Staphylococcus aureus; assay: Antibacterial activity against Staphylococcus aureus ATCC 25923 after 18 hrs by conventional agar dilution method; assay type: functional; conditions: ATCC 25923, 18 h
In short: (§1)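 Twofold dilutions in DMSO (1 mL) mixed into molten Mueller–Hinton agar (19 mL) at 50 °C. Inocula adjusted at 600 nm to about 0.5 McFarland (1.5 × 10⁸ CFU/mL), then diluted in 0.85% saline to 10⁷ CFU/mL. Plates spot-inoculated at 10⁴ CFU/spot and incubated 35–37 °C for 18 h. MIC is the lowest concentration giving no visible growth. DMSO-only control plates included.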

**Q.** For `COc1c(N2CCN(c3nnc(-c4ncc([N+](=O)[O-])n4C)s3)C(C)C2)c(F)cc2c(=O)c(C(=O)O)cn(C3CC3)c12` (stereo unspecified), which MIC is on record?
**A.** The MIC was 0.0313 µg/mL (≈ 0.0535 µM).

**Q.** Which MIC does the source give for `COc1c(N2CCN(c3nnc(-c4ccc([N+](=O)[O-])o4)s3)C(C)C2)c(F)cc2c(=O)c(C(=O)O)cn(C3CC3)c12` (stereo unspecified) here?
**A.** The MIC was 0.125 µg/mL (≈ 0.219 µM).

test system: Staphylococcus epidermidis; assay: Antibacterial activity against Staphylococcus epidermidis ATCC 4940 after 18 hrs by conventional agar dilution method; assay type: functional; conditions: ATCC 4940, 18 h; in short: as §1

**Q.** For `COc1c(N2CCN(c3nnc(-c4ncc([N+](=O)[O-])n4C)s3)C(C)C2)c(F)cc2c(=O)c(C(=O)O)cn(C3CC3)c12` (stereo unspecified), which MIC is on record?
**A.** The MIC was 0.5 µg/mL (≈ 0.855 µM).

**Q.** With `COc1c(N2CCN(c3nnc(-c4ccc([N+](=O)[O-])o4)s3)C(C)C2)c(F)cc2c(=O)c(C(=O)O)cn(C3CC3)c12` (stereo unspecified) as the compound, how does the MIC read?
**A.** The MIC was 0.0078 µg/mL (≈ 0.0137 µM).

test system: Streptococcus pneumoniae; assay: Antibacterial activity against Streptococcus pneumoniae ATCC 1240 after 18 hrs by conventional agar dilution method; assay type: functional; conditions: ATCC 1240, 18 h; in short: as §1

**Q.** For `COc1c(N2CCN(c3nnc(-c4ncc([N+](=O)[O-])n4C)s3)C(C)C2)c(F)cc2c(=O)c(C(=O)O)cn(C3CC3)c12` (stereo unspecified), which MIC is on record?
**A.** The MIC was 1 µg/mL (≈ 1.71 µM).

**Q.** With `COc1c(N2CCN(c3nnc(-c4ccc([N+](=O)[O-])o4)s3)C(C)C2)c(F)cc2c(=O)c(C(=O)O)cn(C3CC3)c12` (stereo unspecified) as the compound, how does the MIC read?
**A.** The MIC was 0.25 µg/mL (≈ 0.438 µM).

test system: Bacillus subtilis; assay: Antibacterial activity against Bacillus subtilis ATCC 6051 after 18 hrs by conventional agar dilution method; assay type: functional; conditions: ATCC 6051, 18 h; in short: as §1

**Q.** With `COc1c(N2CCN(c3nnc(-c4ncc([N+](=O)[O-])n4C)s3)C(C)C2)c(F)cc2c(=O)c(C(=O)O)cn(C3CC3)c12` (stereo unspecified) as the compound, how does the MIC read?
**A.** Its MIC is 0.5 µg/mL (≈ 0.855 µM).

**Q.** For `COc1c(N2CCN(c3nnc(-c4ccc([N+](=O)[O-])o4)s3)C(C)C2)c(F)cc2c(=O)c(C(=O)O)cn(C3CC3)c12` (stereo unspecified), which MIC is on record?
**A.** The MIC was 0.0039 µg/mL (≈ 0.00684 µM).

test system: Enterococcus faecalis; assay: Antibacterial activity against Enterococcus faecalis NCTC 6013 after 18 hrs by conventional agar dilution method; assay type: functional; conditions: NCTC 6013, 18 h; in short: as §1

**Q.** For `COc1c(N2CCN(c3nnc(-c4ncc([N+](=O)[O-])n4C)s3)C(C)C2)c(F)cc2c(=O)c(C(=O)O)cn(C3CC3)c12` (stereo unspecified), which MIC is on record?
**A.** Its MIC is 4 µg/mL (≈ 6.84 µM).

**Q.** With `COc1c(N2CCN(c3nnc(-c4ccc([N+](=O)[O-])o4)s3)C(C)C2)c(F)cc2c(=O)c(C(=O)O)cn(C3CC3)c12` (stereo unspecified) as the compound, how does the MIC read?
**A.** Its MIC is 0.125 µg/mL (≈ 0.219 µM).

test system: Micrococcus luteus; assay: Antibacterial activity against Micrococcus luteus ATCC 1110 after 18 hrs by conventional agar dilution method; assay type: functional; conditions: ATCC 1110, 18 h; in short: as §1

**Q.** Which MIC does the source give for `COc1c(N2CCN(c3nnc(-c4ncc([N+](=O)[O-])n4C)s3)C(C)C2)c(F)cc2c(=O)c(C(=O)O)cn(C3CC3)c12` (stereo unspecified) here?
**A.** Its MIC is 2 µg/mL (≈ 3.42 µM).

**Q.** For `COc1c(N2CCN(c3nnc(-c4ccc([N+](=O)[O-])o4)s3)C(C)C2)c(F)cc2c(=O)c(C(=O)O)cn(C3CC3)c12` (stereo unspecified), which MIC is on record?
**A.** Its MIC is 0.125 µg/mL (≈ 0.219 µM).

test system: Escherichia coli; assay: Antibacterial activity against Escherichia coli ATCC 25922 after 18 hrs by conventional agar dilution method; assay type: functional; conditions: ATCC 25922, 18 h; in short: as §1

**Q.** Which MIC does the source give for `COc1c(N2CCN(c3nnc(-c4ncc([N+](=O)[O-])n4C)s3)C(C)C2)c(F)cc2c(=O)c(C(=O)O)cn(C3CC3)c12` (stereo unspecified) here?
**A.** The MIC was 16 µg/mL (≈ 27.4 µM).

**Q.** For `COc1c(N2CCN(c3nnc(-c4ccc([N+](=O)[O-])o4)s3)C(C)C2)c(F)cc2c(=O)c(C(=O)O)cn(C3CC3)c12` (stereo unspecified), which MIC is on record?
**A.** The MIC was 1 µg/mL (≈ 1.75 µM).

test system: Salmonella enterica subsp. enterica serovar Typhi str. CT18; assay: Antibacterial activity against Salmonella typhi ATCC 19430 after 18 hrs by conventional agar dilution method; assay type: functional; conditions: ATCC 19430, 18 h
In short: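 Twofold dilutions in DMSO mixed into molten Mueller–Hinton agar at 50 °C. Inoculum adjusted at 600 nm to about 0.5 McFarland (1.5 ×10⁸ CFU/mL), then diluted in 0.85% saline to 10⁷ CFU/mL. Plates spot-inoculated at 10⁴ CFU/spot and incubated at 35–37 °C for 18 h. MIC taken as the lowest concentration with no visible growth. DMSO solvent control run at matching dilutions.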

**Q.** With `COc1c(N2CCN(c3nnc(-c4ncc([N+](=O)[O-])n4C)s3)C(C)C2)c(F)cc2c(=O)c(C(=O)O)cn(C3CC3)c12` (stereo unspecified) as the compound, how does the MIC read?
**A.** The MIC was 0.25 µg/mL (≈ 0.428 µM).

**Q.** With `COc1c(N2CCN(c3nnc(-c4ccc([N+](=O)[O-])o4)s3)C(C)C2)c(F)cc2c(=O)c(C(=O)O)cn(C3CC3)c12` (stereo unspecified) as the compound, how does the MIC read?
**A.** The MIC was 1 µg/mL (≈ 1.75 µM).

test system: Shigella flexneri; assay: Antibacterial activity against Shigella flexneri NCTC 8516 after 18 hrs by conventional agar dilution method; assay type: functional; conditions: NCTC 8516, 18 h; in short: as §1

**Q.** Which MIC does the source give for `COc1c(N2CCN(c3nnc(-c4ncc([N+](=O)[O-])n4C)s3)C(C)C2)c(F)cc2c(=O)c(C(=O)O)cn(C3CC3)c12` (stereo unspecified) here?
**A.** Its MIC is 1 µg/mL (≈ 1.71 µM).

**Q.** Which MIC does the source give for `COc1c(N2CCN(c3nnc(-c4ccc([N+](=O)[O-])o4)s3)C(C)C2)c(F)cc2c(=O)c(C(=O)O)cn(C3CC3)c12` (stereo unspecified) here?
**A.** Its MIC is 0.5 µg/mL (≈ 0.876 µM).

test system: Klebsiella pneumoniae; assay: Antibacterial activity against Klebsiella pneumoniae ATCC 10031 after 18 hrs by conventional agar dilution method; assay type: functional; conditions: ATCC 10031, 18 h; in short: as §1

**Q.** For `COc1c(N2CCN(c3nnc(-c4ncc([N+](=O)[O-])n4C)s3)C(C)C2)c(F)cc2c(=O)c(C(=O)O)cn(C3CC3)c12` (stereo unspecified), which MIC is on record?
**A.** The MIC was 0.5 µg/mL (≈ 0.855 µM).

**Q.** For `COc1c(N2CCN(c3nnc(-c4ccc([N+](=O)[O-])o4)s3)C(C)C2)c(F)cc2c(=O)c(C(=O)O)cn(C3CC3)c12` (stereo unspecified), which MIC is on record?
**A.** The MIC was 1 µg/mL (≈ 1.75 µM).

test system: Serratia marcescens; assay: Antibacterial activity against Serratia marcescens PTCC 1111 after 18 hrs by conventional agar dilution method; assay type: functional; conditions: PTCC 1111, 18 h; in short: as §1

**Q.** Which MIC does the source give for `COc1c(N2CCN(c3nnc(-c4ncc([N+](=O)[O-])n4C)s3)C(C)C2)c(F)cc2c(=O)c(C(=O)O)cn(C3CC3)c12` (stereo unspecified) here?
**A.** The MIC was 64 µg/mL (≈ 109 µM).

**Q.** For `COc1c(N2CCN(c3nnc(-c4ccc([N+](=O)[O-])o4)s3)C(C)C2)c(F)cc2c(=O)c(C(=O)O)cn(C3CC3)c12` (stereo unspecified), which MIC is on record?
**A.** The MIC was 8 µg/mL (≈ 14 µM).

test system: Pseudomonas aeruginosa; assay: Antibacterial activity against Pseudomonas aeruginosa ATCC 27853 after 18 hrs by conventional agar dilution method; assay type: functional; conditions: ATCC 27853, 18 h; in short: as §1

**Q.** With `COc1c(N2CCN(c3nnc(-c4ncc([N+](=O)[O-])n4C)s3)C(C)C2)c(F)cc2c(=O)c(C(=O)O)cn(C3CC3)c12` (stereo unspecified) as the compound, how does the MIC read?
**A.** The MIC was greater than 64 µg/mL.

**Q.** With `COc1c(N2CCN(c3nnc(-c4ccc([N+](=O)[O-])o4)s3)C(C)C2)c(F)cc2c(=O)c(C(=O)O)cn(C3CC3)c12` (stereo unspecified) as the compound, how does the MIC read?
**A.** The MIC was greater than 64 µg/mL.

test system: not listed separately; assay: Cytotoxicity against mouse NIH/3T3 cells after 72 hrs by MTT assay; assay type: cell-based; conditions: NIH3T3, 72 h
In short: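 Exponential-phase NIH/3T3 fibroblasts trypsinized and diluted in complete medium to 5 × 10⁴ cells/mL, then plated in 96-well plates. Serial compound dilutions added, each in triplicate, with cell-only wells as the viability control. Incubation 72 h, then MTT (5 mg/mL solution) added for 1 h and the medium replaced for colorimetric read-out.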

**Q.** With `COc1c(N2CCN(c3nnc(-c4ncc([N+](=O)[O-])n4C)s3)C(C)C2)c(F)cc2c(=O)c(C(=O)O)cn(C3CC3)c12` (stereo unspecified) as the compound, how does the IC50 read?
**A.** The IC50 was 246 µM.

**Q.** With `COc1c(N2CCN(c3nnc(-c4ccc([N+](=O)[O-])o4)s3)C(C)C2)c(F)cc2c(=O)c(C(=O)O)cn(C3CC3)c12` (stereo unspecified) as the compound, how does the IC50 read?
**A.** The IC50 was 238 µM.
